A short description of experiment [1]: Inhibition of cell division in sea urchin fertilized egg. The format is functional, Strongylocentrotus intermedius. The gist of the method: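 Fertilized eggs of the sea urchin Strongylocentrotus intermedius were scored for inhibition of cell division. IC50 is expressed in μg/mL.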
The subject of a further experiment is K562. Briefly: Cytotoxicity against human K562 cells by MTT assay. The experiment is classed as functional. The settings on record: read-out: LC50 (the source's name). The method, boiled down:
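Human leukemia K562 line; viability by MTT method; activity expressed as LC50 in μg/mL.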
Background: Tetrazolium dyes change colour on reduction, which living cells bring about.

For the next experiment, the system named is Bacillus subtilis. Kind of experiment: Antimicrobial activity against Bacillus subtilis at 25 ug by paper-disk method. The format is functional. The settings on record: read-out: IZ. The method, boiled down:
(§1)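 Paper-disk diffusion assay with 25 μg of sample applied. Activity was read as the diameter of the inhibition zone in mm.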

For a further experiment, the system named is Candida albicans. Kind of experiment: Antimicrobial activity against Candida albicans at 25 ug by paper-disk method. The experiment is classed as functional. The settings on record: read-out: IZ. The gist of the method:
as §1

A further experiment deals with Escherichia coli. Briefly: Antimicrobial activity against Escherichia coli at 25 ug by paper-disk method. The experiment is classed as functional. The settings on record: read-out: IZ. The method, boiled down: as §1
The test system of the next experiment is Staphylococcus aureus. Kind of experiment: Antimicrobial activity against Staphylococcus aureus at 25 ug by paper-disk method. As to conditions: read-out: IZ. The experiment is classed as functional. The method, boiled down: as §1
A further experiment relates to Streptococcus sp. Kind of experiment: Antimicrobial activity against Streptococcus sp. at 25 ug by paper-disk method. The format is functional. The settings on record: read-out: IZ. The gist of the method: as §1

As usually defined, the IC50 is the concentration that inhibits the measured activity by half. Low values mean greater potency, high ones weaker potency. Consider `C[C@H]1CC[C@H]2C(=CCCC2(C)C)[C@@]1(C)CCC(CCCC1=CC(=O)OC1)COS(=O)(=O)[O-].[Na+]` (stereo not given in full) [HALISULPHATE 9], for which, in experiment [1], the IC50 worked out at 50 µg/mL. Further, in the experiment on K562, the CC50 was above 100 µg/mL. Besides, the zone of inhibition at 25 µg/disc in the experiment on Bacillus subtilis, in the experiment on Candida albicans, in the experiment on Escherichia coli, in the experiment with Staphylococcus aureus and with Streptococcus sp. was below 3 mm each time.
For the compound `COC1C=C(CCCC(CC[C@]2(C)C3=CCCC(C)(C)[C@H]3CC[C@@H]2C)COS(=O)(=O)[O-])C(=O)O1.[Na+]` (stereo not given in full) [HALISULPHATE 10], in experiment [1], the IC50 stood at 35 µg/mL. Besides, the CC50 in the experiment with K562 was above 100 µg/mL. Moreover, the zone of inhibition at 25 µg/disc with Bacillus subtilis, with Candida albicans, in the experiment with Escherichia coli, in the experiment on Staphylococcus aureus and with Streptococcus sp. was below 3 mm in each case.
Regarding `C[C@H]1CC[C@H]2C(=CC(=O)CC2(C)C)[C@@]1(C)CCC(CCCc1ccoc1)COS(=O)(=O)[O-].[Na+]` (stereo not given in full) [HALISULPHATE 8], the CC50 with K562 was above 100 µg/mL. For the same compound, the zone of inhibition at 25 µg/disc with Bacillus subtilis, with Candida albicans, in the experiment with Escherichia coli, in the experiment on Staphylococcus aureus and in the experiment on Streptococcus sp. was below 3 mm throughout.

These data come from ChEMBL document CHEMBL1146561, “New sesterterpene sulfates from the sponge Darwinella australensis” (J Nat Prod, 2003).
